{"source": "paper PMC5033713", "about": "(Neuron, 2016)", "type_in_all_cases": "cell-based", "key": {"GluA2D519A": {"target": "GluA2D519A (Rattus norvegicus, UniProt P19491, D540A)", "assay": "Whole-cell patch-clamp, current inhibition of alanine mutant GluA2D519A", "outline": "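Rat GluA2 D519A transiently expressed in HEK293 cells (Lipofectamine 2000). Whole-cell recording at −60 mV with piezo-driven theta-pipette fast solution exchange. 500 ms co-applications of 3 mM Glu with graded test compound concentrations, 30 μM CTZ present throughout, Glu alone as control. Logistic fits of normalized currents gave IC50 and nHill, n = 7 cells. IC50 also expressed relative to wild-type.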"}, "GluA2 S615A": {"target": "GluA2 S615A (Rattus norvegicus, UniProt P19491, S636A)", "assay": "Whole-cell patch-clamp, current inhibition of alanine mutant S615A"}, "GluA2F623A": {"target": "GluA2F623A (Rattus norvegicus, UniProt P19491, F644A)", "assay": "Whole-cell patch-clamp, current inhibition of alanine mutant GluA2F623A"}, "GluA2Del": {"target": "GluA2Del (Rattus norvegicus, UniProt P19491, C610A/DEL399-404/DEL566-584/E587D/G405E/N256E/N406D/N413Q/S585D/S586T/V397L, form not given)", "conditions": "for voltage dependence of current inhibition: GluA2Del receptor-mediated current; for Hill coefficient (nHill): GluA2Del, HEK293, 3 mM Glu co-application, −60 mV, 30 μM CTZ, logistic fit"}, "GluA2WT": {"target": "GluA2WT (Rattus norvegicus, UniProt P19491)", "conditions": "for voltage dependence of current inhibition: GluA2WT receptor-mediated current; for Hill coefficient (nHill): GluA2WT, HEK293, 3 mM Glu co-application, −60 mV, 30 μM CTZ, logistic fit"}, "GluA2 S788A": {"target": "GluA2 S788A (Rattus norvegicus, UniProt P19491, S809A)", "assay": "Whole-cell patch-clamp, current inhibition of alanine mutant S788A", "conditions": "S788 alanine substitution versus wild-type", "outline": "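Alanine-substituted GluA2 transiently expressed in HEK293 cells. Whole-cell currents evoked by Glu via rapid theta-pipette solution exchange, co-applied with graded noncompetitive inhibitor concentrations. Normalized current concentration dependencies fitted with the logistic equation. Mutant IC50 expressed relative to the wild-type receptor value.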"}}}
{"smiles": "CNC(=O)N1N=C(c2ccc(N)cc2)c2cc3c(cc2CC1C)OCO3", "note": "(stereo not shown) [GYKI, GYKI 53655]", "values": [{"measurement": "IC50", "setting": "GluA2D519A", "value": "3.8 ± 0.58", "unit": "µM"}, {"measurement": "nHill", "setting": "GluA2D519A; D519A mutant, 3 mM Glu, −60 mV, 30 μM CTZ", "value": "1.58 ± 0.12"}, {"measurement": "change in IC50 value compared to wild-type", "setting": "GluA2 S615A", "value": "two orders of magnitude increase"}, {"measurement": "IC50", "setting": "GluA2F623A", "value": "153 ± 8", "unit": "µM"}, {"measurement": "nHill", "setting": "GluA2F623A; F623A mutant, 3 mM Glu, −60 mV, 30 μM CTZ", "value": "1.18 ± 0.07"}, {"measurement": "voltage dependence of current inhibition", "setting": "GluA2Del", "value": "voltage independent"}, {"measurement": "Hill coefficient (nHill)", "setting": "GluA2Del", "value": "1.29 ± 0.08"}, {"measurement": "IC50", "setting": "GluA2WT", "value": "14.5 ± 1.6", "unit": "µM"}, {"measurement": "voltage dependence of current inhibition", "setting": "GluA2WT", "value": "voltage independent"}, {"measurement": "Hill coefficient (nHill)", "setting": "GluA2WT", "value": "1.29 ± 0.08"}, {"measurement": "effect of substitution on inhibition", "setting": "GluA2 S788A", "value": "Reduced affinity"}]}
{"smiles": "N#Cc1ccccc1-c1cc(-c2ccccn2)cn(-c2ccccc2)c1=O", "note": "[PMP, perampanel]", "values": [{"measurement": "effect of substitution on inhibition", "setting": "GluA2D519A; D519 alanine substitution versus wild-type", "value": "no appreciable effect"}, {"measurement": "change in IC50 value compared to wild-type", "setting": "GluA2F623A; F623A mutant", "value": "two orders of magnitude increase"}, {"measurement": "voltage dependence of current inhibition", "setting": "GluA2Del", "value": "voltage independent"}, {"measurement": "Hill coefficient (nHill)", "setting": "GluA2Del", "value": "1.08 ± 0.04"}, {"measurement": "IC50", "setting": "GluA2WT", "value": "0.89 ± 0.07", "unit": "µM"}, {"measurement": "voltage dependence of current inhibition", "setting": "GluA2WT", "value": "voltage independent"}, {"measurement": "Hill coefficient (nHill)", "setting": "GluA2WT", "value": "1.08 ± 0.05"}, {"measurement": "effect of substitution on inhibition", "setting": "GluA2 S788A", "value": "no appreciable effect"}]}
